Shown are actives, neighbours in structure and some others; about 2.3% of the full set was active somewhere.
Rtt109 Vps75: inhibitors of Candida albicans Rtt109/Vps75 histone acetyltransferase | Q5AAJ8 | purified Rtt109/Vps75, ThioGlo CoA-SH fluorescence, 4 h | inhibition, % at 34.9 µM | 0.16% of 330,000 active;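 active = inhibition of at least 50% in every replicate; inconclusive = best replicate reaches 50% inhibition but some replicates fall short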
Target sequence (Q5AAJ8 whole entry, looked up): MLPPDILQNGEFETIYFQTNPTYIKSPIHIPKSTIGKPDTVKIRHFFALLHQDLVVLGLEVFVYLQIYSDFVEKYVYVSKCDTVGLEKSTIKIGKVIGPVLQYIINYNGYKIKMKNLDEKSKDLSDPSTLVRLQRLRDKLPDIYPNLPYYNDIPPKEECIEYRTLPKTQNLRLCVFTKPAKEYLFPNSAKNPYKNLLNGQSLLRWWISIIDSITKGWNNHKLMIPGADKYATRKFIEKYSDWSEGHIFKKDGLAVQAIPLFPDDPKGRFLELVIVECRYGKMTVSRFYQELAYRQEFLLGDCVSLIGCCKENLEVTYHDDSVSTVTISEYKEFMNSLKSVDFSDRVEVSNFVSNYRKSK
PfHsp90 yeast 2: reduces growth (ATP signal) of yeast expressing P. falciparum Hsp90; S. cerevisiae expressing PfHsp90, BacTiter-Glo ATP, 48 h; yeast lacking PDR1 and PDR3 efflux regulators; inhibition, % at 9.4 µM; 0.32% of 310,000 active;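 active = every replicate shows inhibition above about 80%, whatever the replicate mean, limit read from the data; inconclusive = mean inhibition reaches the set limit but some replicate falls short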;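 note: 0% = DMSO neutral controls and 100% = 20 µM radicicol positive controls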
Arr AP2 block: inhibitors of human beta-arrestin and AP2 interaction | FITC-arrestin peptide / GST-AP2 beads, flow cytometry; AP2 beta2 appendage carries R879A mutation | 0.31% of 340,000 active | AID 504490 | inhibition, % at 10 µM;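 active = inhibition above a set limit, near 3 SD of compounds lacking own fluorescence, cut at about 54% in these data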;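 note: plate controls were DMSO wells for no effect and 5 µM unlabelled arrestin peptide for full effect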
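System: GST-AP2 R879A glutathione beads | Also added: FITC-arrestin peptide, 50 nM | Times: 12 min plus 1 h, RT | Signal: Bead flow cytometry, FITC channel | Buffer or medium: PBS with 0.05% Tween 20 and 0.1% BSA | Read-out basis: Percent drop in bead-associated FITC signal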
HIV Env fusion: blocks HIV Env-driven cell-cell fusion; HeLa-JRFL Env/CEM21 cell fusion, luciferase; inhibition, % at 12.3 µM; 1.1% of 360,000 active;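 active = mean replicate inhibition score of at least 50 and every replicate individually at or above 50; inconclusive = only one of the two criteria met; inactive = mean below 50 and not all replicates reaching 50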;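 note: 0% = plate neutral controls and 100% = maraviroc near 300 nM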
PAX8 reporter: lowers PAX8-driven luciferase in RMG-I cells. inhibition, % at 12.6 µM. 1.2% of 360,000 active. RMG-I TPO-luciferase reporter, SteadyGlo, 24 h;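 active = mean replicate inhibition at least 60% with every replicate also reaching 60%; inconclusive = only one of the two criteria is met; inactive = mean below 60% and not all replicates reaching 60%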;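 note: luciferase light reporting Pax8 driven TPO promoter activity; plate controls were median of neutral control wells for no effect and mitoxantrone controls for full effect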
Glyco luc inh: N-linked glycosylation inhibition; D54 ERlucT glycosylation luciferase reporter, 24 h; percent of 100 nM tunicamycin response; reporter increase, % at 12.5 µM; 0.23% of 360,000 active; AID 588692;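 active = mean luciferase reporter signal, scaled so untreated is 0 and the glycosylation-blocking control 100, at or above a set limit in every replicate; inconclusive = mean reaches the limit but not every replicate does; inactive = mean below the limit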;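 note: luciferase carries N-glycosylation sites so blocking glycosylation raises the light; 0% = median of neutral control wells and 100% = median of 100 nM tunicamycin wells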
Active calls of the source: *; u = inconclusive; x = no result shown; ! = a repeat was not active; [ ] = remark or other dose.

SMILES	Rtt109 Vps75	PfHsp90 yeast 2	Arr AP2 block	HIV Env fusion	PAX8 reporter	Glyco luc inh
Cc1ccc(S(=O)(=O)Nc2ccc3c(c2)C(=O)N([C@@H](C)CO)C[C@@H](C)[C@@H](CN(C)C(=O)Nc2cccc4ccccc24)OCCCC[C@@H](C)O3)cc1	x	x	x	-41[16.7 µM]	68*	x
C[C@@H]1CCCCO[C@H](CN(C)C(=O)Nc2ccc(C(F)(F)F)cc2)[C@@H](C)CN([C@H](C)CO)C(=O)c2cc(NC(=O)Nc3ccc(F)cc3)ccc2O1	x	x	x	-2[16.7 µM]	8	x
CCOC(=O)c1ccc(N=c2sc(C(=O)OC)cc(=O)n2CCCN2CCOCC2)cc1	6	-6	-11	23	-25	16
Cc1cc(C)c(S(=O)(=O)c2c(C)cccc2C)c(OCC(C)C)n1	-7	8	2	78*	x	-8
CC(=NNC(=S)N1CC2CCC(CC2)C1)c1cnccn1	4	145*	5	-396	16	-12
N#Cc1c(Nc2ccccc2)sc(C(=O)c2ccc(F)cc2)c1N	4	-17	-2	24	32	2
O=S(=O)([N-]c1nc2ccccc2nc1-n1cc[n+](Cc2ccccc2)c1)c1ccccc1	-2	24	45	-46	14	40*
COc1cc(NC2c3ccccc3C(=O)N2Cc2ccccc2)cc(OC)c1OC (centres undefined)	-1	14	-21	73*	-11	4
CC1(Cc2ccc(Cl)cc2)C(=O)Nc2ccc(S(=O)(=O)NC3CCCCC3)cc21 (centres undefined)	x	x	x	91*	6	-5
COc1ccc2c3c([nH]c2c1)[C@H](CO)N(C(=O)c1cccnc1)CC31CCN(C(=O)Nc2cccc(F)c2)CC1	x	x	x	-23[16.7 µM]	x	x
C[C@@H]1CN([C@H](C)CO)C(=O)c2cc(C#C[C@@H](C)O)cnc2O[C@H]1CN(C)C(=O)CN1CCOCC1	x	x	x	-35[16.7 µM]	5	x
Cc1ccc(NC(=O)C[n+]2cc(-c3ccc(C)cc3)n3c2CCC3)cc1	8	-13	2	9	13	1
C[C@@H]1CCCCO[C@H](CN(C)Cc2ccc(C(F)(F)F)cc2)[C@H](C)CN([C@@H](C)CO)C(=O)c2cc(NC(=O)c3ccccc3)ccc2O1	x	x	x	21[16.7 µM]	85*	x
O=C(Nc1cc(F)ccc1F)N1[C@@H]2CNC[C@H]1C2c1ccc(-c2ccc(F)cc2)cc1 (some centres undefined)	x	x	x	x	3	x
O=C(c1cccc(F)c1)N1CC(=O)N2[C@H](C1)[C@H](c1ccc(/C=C/c3ccccc3)cc1)[C@@H]2CO	x	x	x	x	63*	x
C=CCOc1c(CNc2ccc3[nH]c(=O)[nH]c3c2)cccc1OC	-3	1	20	-3	4	1
CCN(CC)c1ccc(C(NC(=O)C(C)C)c2ccc3cccnc3c2O)cc1 (centres undefined)	x	x	x	2	93*	-11
COC(=O)C1(C(=O)OC)C[C@H](c2ccc(OC)cc2)N(Cc2ccccc2OC)[C@@H]1c1ccccc1	x	x	x	85*	-10	x
Cc1ccc(C(=O)NNC(=O)c2cccc(Br)c2)cc1	7	-41	-22	-22	-27	1
O=C(Cc1ccccn1)N[C@@H]1CC[C@H](CCn2cc(-c3ccc(F)cc3)nn2)O[C@H]1CO	x	x	x	x	14	x
Cc1cccc(-c2ccc([C@H]3[C@H]4CN(S(=O)(=O)c5cccc(C)c5)CCCCN4[C@H]3CO)cc2)c1	x	x	x	x	103*	x
CO[C@@H]1CN(C)C(=O)c2ccc(NC(C)=O)cc2OC[C@@H](C)N(Cc2cncnc2)C[C@@H]1C	x	x	x	57*[16.7 µM]	x	x
C[C@H](CO)N1C[C@H](C)[C@@H](CN(C)Cc2ccc(Cl)c(Cl)c2)Oc2ccc(NS(=O)(=O)c3ccc(Cl)cc3)cc2CC1=O	x	x	x	22[16.7 µM]	70*	x
O=C(N[C@H]1C=C[C@H](CC(=O)N2CCCCC2)O[C@H]1CO)c1ccc2c(c1)OCO2	x	x	x	-88[16.7 µM]	1	x
C[C@H](CO)N1C[C@H](C)[C@H](CN(C)Cc2ccc(Cl)c(Cl)c2)OCCCC[C@H](C)Oc2ccc(NC(=O)Nc3ccc(C(F)(F)F)cc3)cc2C1=O	x	x	x	u	88*	x
SMILES	Rtt109 Vps75	PfHsp90 yeast 2	Arr AP2 block	HIV Env fusion	PAX8 reporter	Glyco luc inh
O=C(Nc1ccccc1)N1C[C@@H]2N[C@H](C1)C2c1ccc(-c2ccccc2)cc1 (some centres undefined)	x	x	x	x	-18	x
COc1ccc(C(=O)Oc2ccc(F)cc2C(=O)/C=C/c2ccc(OC)c(OC)c2)cc1	-5	-4	3	-38	-5	10
Cc1ccc(S(=O)(=O)N[C@H]2CC[C@H](CCNC(=O)C3CCCC3)O[C@H]2CO)cc1	x	x	x	22[16.7 µM]	2	x
O=S1(=O)Nc2c(ccc3cccnc23)-c2ccccc21	3	151*	-1	x	x	-17
CC(C)CNC(=O)c1cc(-c2ccco2)on1	9	x	1	x	x	5
COc1cc(OC)cc(C(=O)Nc2nc(-c3ccccc3)c(-c3ccccc3)o2)c1	x	6	2	6	28	-3
Cc1cccc(-c2ccc([C@H]3[C@H](CO)N4CCCCN(S(=O)(=O)c5ccccc5C)C[C@@H]34)cc2)c1	x	x	x	x	86*	x
C[C@@H]1CCCCO[C@H](CN(C)C(=O)C2CCCCC2)[C@@H](C)CN([C@@H](C)CO)C(=O)c2cc(NC(=O)Nc3ccc(F)cc3)ccc2O1	x	x	x	57*[16.7 µM]	104*	x
O=C(Nc1ccc(C(F)(F)F)cc1)N1C[C@@H]2N[C@H](C1)C2c1ccc(-c2cccc(F)c2)cc1 (some centres undefined)	x	x	x	x	88*	x
CN(C)CC(=O)N1CCCCN2[C@@H](CO)[C@@H](c3ccc(/C=C/c4ccccc4)cc3)[C@@H]2C1	x	x	x	x	72*	x
Cc1cc(C(=O)COc2ccc(-c3nnco3)cc2)c(C)n1Cc1ccccc1	6	x	12	65*	16	-5
Cc1cccc(-c2ccc([C@H]3[C@@H](CO)N4CCCCN(S(=O)(=O)c5cccs5)C[C@@H]34)cc2)c1	x	x	x	x	13	x
C[C@@H]1CN([C@@H](C)CO)C(=O)c2cc(NS(=O)(=O)c3ccc(Cl)cc3)ccc2O[C@@H](C)CCCCO[C@H]1CN(C)C	x	x	x	-12[16.7 µM]	80*	x
O=C(NCc1ccc(F)cc1)[C@H]1C[C@H]2C(=O)N3CCC[C@H]3C(=O)N2[C@H]1c1ccc(O)cc1	x	x	x	7[16.7 µM]	15	x
CC(C)(C)NC(=O)C(c1ccccc1)n1c(=O)c(-c2cc3ccccc3[nH]2)nc2ccccc21 (centres undefined)	x	x	x	36	10	x
C[C@@H]1CCCCO[C@H](CN(C)C)[C@@H](C)CN([C@@H](C)CO)C(=O)c2cc(NS(=O)(=O)c3ccc(Cl)cc3)ccc2O1	x	x	x	-14[16.7 µM]	15	x
C[C@@H]1CN([C@@H](C)CO)C(=O)Cc2cc(NS(=O)(=O)c3cn(C)cn3)ccc2O[C@H]1CN(C)Cc1ccc(-c2ccccc2)cc1	x	x	x	20[16.7 µM]	x	x

Screening data from PubChem BioAssay.
